According to ChEMBL document CHEMBL1148340 (J Med Chem, 2004):

What was measured:
[1] = molecular target: T1, Human immunodeficiency virus type 1 reverse transcriptase (Human immunodeficiency virus 1, UniProt Q72547); assay: Inhibitory concentration against wild type HIV-1 reverse transcriptase (RT) using poly rC.dG as the template or primer
Procedure, shortened: (§1)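 Recombinant HIV-1 RT (IIIB-derived) or Glu138Lys mutant. Buffer: 50 mM Tris-HCl pH 7.8, 5 mM DTT, 150 mM KCl, 5 mM MgCl₂, 500 μM EDTA, 0.06% Triton X-100, with BSA. Incubated 37 °C, 30 min, then TCA/pyrophosphate precipitation on ice.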

[2] = molecular target: T1, Human immunodeficiency virus type 1 reverse transcriptase; assay: Inhibitory concentration against […] HIV-1/138Lys reverse transcriptase (RT) using [3H]dGTP as a radioligand; procedure, shortened: as §1
[3] = system: CCRF-CEM; assay: Effective concentration required to inhibit HIV-2 induced cytopathicity in human CEM cell lines; format: functional, cell-based
Procedure, shortened: (§2)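 CEM cells at 4 × 10⁵/mL were infected with HIV-1 or HIV-2 at ~100 CCID₅₀ per mL. The cells were mixed 1:1 with serial compound dilutions. Giant cell formation was scored microscopically after 4 days. EC₅₀ is the concentration that inhibited virus-induced cytopathicity by 50%.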

[4] = Partition coefficient (logP); format: physicochemical; settings: octanol/water
[5] = system: MT4; assay: Cytostatic concentration required to reduce MT-4 cell viability in mock-infected cell cultures; format: functional; settings: Homo sapiens
Procedure, shortened: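 Mock-infected MT-4 cells at 3 × 10⁵/mL were exposed to compound dilutions. Viable cells were counted by trypan blue exclusion. CC₅₀ is the concentration that reduced the number of viable cells by 50%.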

[6] = system: CCRF-CEM; assay: Effective concentration required to inhibit HIV-1 induced cytopathicity in human CEM cell lines; format: functional, cell-based; procedure, shortened: as §2
[7] = system: MT4; assay: Effective concentration required to inhibit HIV-1 induced cytopathicity in human MT-4 cell lines; format: functional, cell-based
Procedure, shortened: (§3)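 MT-4 cells at 3 × 10⁵/mL were infected with HIV-1 or HIV-2 at ~100 CCID₅₀ per mL and mixed 1:1 with compound dilutions. After 5 days, HIV-induced cytopathicity was recorded by trypan blue dye exclusion. EC₅₀ is the concentration that reduced virus-induced loss of cell viability by 50%.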

[8] = system: CCRF-CEM; assay: Cytostatic concentration required to inhibit proliferation of CEM cells; format: functional; settings: Homo sapiens
Procedure, shortened: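 CEM cells were cultured with serial compound dilutions alongside the antiviral assay. CC₅₀ is the concentration that inhibited cell proliferation by 50%.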

[9] = system: MT4; assay: Effective concentration required to inhibit HIV-2 induced cytopathicity in human MT-4 cell lines; format: functional, cell-based; procedure, shortened: as §3
[10] = system: CCRF-CEM; assay: Effective concentration required to inhibit HIV-1E138K induced cytopathicity in human CEM cell lines
[11] = system: Human immunodeficiency virus 1; assay: Anti-HIV activity against PFA-resistant mutant HIV-1W88G strain in P4/R5 cells; format: functional, organism-based; settings: Human immunodeficiency virus 1, P4/R5
Procedure, shortened: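 HeLa-derived P4/R5 reporter cells (stable Tat-activated β-galactosidase under HIV LTR), 5×10^4 cells/mL, infected with HIV-1 LAI or W88G at MOI 0.05 TCID₅₀/mL. Drug added in 2- or 3-fold dilutions, in triplicate. At 48 h, lysis buffer and luminescent substrate added and β-galactosidase read by luminometer. EC₅₀ given as mean ± SD of five independent experiments (three in one case).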

[12] = system: Human immunodeficiency virus 1; assay: Anti-HIV activity against wild type HIV-1(LAI) strain in P4/R5 cells; settings: Human immunodeficiency virus 1, P4/R5

SMILES	IC50 [1] [µM]	IC50 [2] [µM]	EC50 [3] [µM]	logP [4]	CC50 [5] [µM]	EC50 [6] [µM]	EC50 [7] [µM]	CC50 [8] [µM]	EC50 [9] [µM]	EC50 [10] [µM]	EC50 [11] [µM]	EC50 [12] [µM]
Cc1cn([C@@H]2O[C@H](CO[Si](C)(C)C(C)(C)C)[C@@]3(OS(=O)(=O)C=C3N)[C@H]2O[Si](C)(C)C(C)(C)C)c(=O)n(C)c1=O	3.1	> 100	–	–	–	–	–	–	–	–	–	–
CCOC(=O)P(=O)(O)OCCCn1c(=O)c(C)cn([C@@H]2O[C@H](CO[Si](C)(C)C(C)(C)C)[C@@]3(OS(=O)(=O)C=C3N)[C@H]2O[Si](C)(C)C(C)(C)C)c1=O	6.3	293	> 50	4.01	84.3	2.13	4.23	135	> 50	25	–	–
COC(=O)P(=O)(O)OCCCn1c(=O)c(C)cn([C@@H]2O[C@H](CO[Si](C)(C)C(C)(C)C)[C@@]3(OS(=O)(=O)C=C3N)[C@H]2O[Si](C)(C)C(C)(C)C)c1=O	4.7	394	> 50	4.01	55.5	4.5	20.1	146	> 50	> 50	–	–
Cc1cn([C@@H]2O[C@H](CO[Si](C)(C)C(C)(C)C)[C@@]3(OS(=O)(=O)C=C3N)[C@H]2O[Si](C)(C)C(C)(C)C)c(=O)n(CCCOP(=O)(O)C(=O)O)c1=O	3.7	437	> 50	0.63	111	0.47	0.82	178	> 50	≥ 50	0.16	0.3
Cc1cn([C@@H]2O[C@H](CO[Si](C)(C)C(C)(C)C)[C@@]3(OS(=O)(=O)C=C3N)[C@H]2O[Si](C)(C)C(C)(C)C)c(=O)n(CCCOP(=O)(O)C(=O)OCc2ccccc2)c1=O	3.8	312	> 50	5.02	84	3	1.26	138	> 50	20	–	–
COC(=O)P(=O)(OC)OCCCn1c(=O)c(C)cn([C@@H]2O[C@H](CO[Si](C)(C)C(C)(C)C)[C@@]3(OS(=O)(=O)C=C3N)[C@H]2O[Si](C)(C)C(C)(C)C)c1=O (some centres not stated)	11	> 500	> 50	7.12	18.4	0.08	0.282	20.9	> 10	> 10	–	–
Cc1cn([C@@H]2O[C@H](CO[Si](C)(C)C(C)(C)C)[C@@]3(OS(=O)(=O)C=C3N)[C@H]2O[Si](C)(C)C(C)(C)C)c(=O)n(CCCO)c1=O	8.1	> 100	> 10	2.26	3.86	–	–	–	> 2	> 2	0.027	0.043
O=C(O)P(=O)(O)O [FOSCARNET]	–	–	105	-0.56	230	121	133	–	140	87	> 300	44
